A selection: hits, their analogues and other compounds. The true share with any hit is near 2.4%.
STAT3 blocker – IL-6 driven STAT3 reporter inhibitors, primary screen, U3A cells, luciferase, luminescence, MLSCN library. inhibition, % at 5.5 µM. IL-6 STAT3-luciferase reporter; host cell line lacks STAT1. 0.89% of 190,000 active;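 active means inhibition above the mean inhibition across all screened compounds plus 3 SD, cut at about 44% in these data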
MT stabilizer – microtubule stabilizers in HeLa cells, primary screen, imaging, high-content imaging | HeLa tubulin immunostaining HCS, 24 h; share of cells brighter than vehicle mean+2SD | % tubulin-high responders, % at 10 µM | 0.83% of 200,000 active | AID 2205, 2009;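 active means plate Z-score above 3 for both tubulin-high and condensed-nucleus cell shares, with cell loss under 80%, at 10 µM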;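 further: anti alpha tubulin signal scored within the nucleus-defined area of each cell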
STAT3 act-1 – IL-6 driven STAT3 reporter potentiators, primary screen, U3A cells, luciferase, luminescence, MLSCN library; 0.91% of 190,000 active; AID 871, 2007; activation (% of control), % at 5.6 µM; IL-6 STAT3-luciferase reporter; 100% = signal with IL-6 EC80 alone;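 active means activation above the screen-wide mean of compound activation plus 3 SD, cut at about 130% in these data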
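Detection: reporter luminescence signal / Assay system: STAT1-lacking human U3A cells, STAT3 luciferase reporter / Incubation: compound pre-incubation 1 h before IL-6, then 6 h stimulation at 37 °C / Control set: IL-6-only high control / Read-out: % activation relative to IL-6 control / Probe or stimulus: Interleukin-6, 33 ng/mL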
STAT1 blocker – STAT1 signaling inhibitors, primary screen, cell-based, HTS, luciferase reporter. 0.35% of 200,000 active. inhibition, % at 5.5 µM. NIH 3T3 STAT1-luciferase reporter, IFN-gamma, luminescence;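 active means inhibition above a set limit, the mean inhibition across all tested compounds plus 3 SD, cut at about 34% in these data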
bCat nuc transl – modulators of beta-catenin nuclear translocation, primary screen, imaging, HeLa cells, immunofluorescence, high-content | 0.3% of 190,000 active | nuclear translocation activity, % at 5 µM;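 active means nuclear translocation activity above 50% at 5 µM, with a well cell count of 50 or more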;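 further: per-cell ratio of nuclear to cytoplasmic median beta-catenin stain intensity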
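Read-out: Nuclear/cytoplasmic beta-catenin signal ratio, % activation | Assay system: Human HeLa cell line | Times: 24 h compound exposure at 37°C, 5% CO2 | Signal: Fluorescence imaging of beta-catenin antibody stain plus DAPI | Dosing: 5 µM primary, 0.02–20 µM confirmation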
STAT3 act-2 – STAT3 reporter potentiators, retest of hits, confirmation, U3A cells, luciferase, luminescence; shares compounds with STAT3 act-1; IL-6 potentiation; U3A cells lack STAT1; 100 means same as IL-6 alone; potentiation (% of control), % at 5.7 µM; 64% of 1,200 active; AID 1267, 2008;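 active means percent activation of the STAT3 luciferase reporter above a set limit taken from the earlier primary screen, cut at about 130% in these data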
NFkB act 2 – NF-kB reporter activators in human cells, counter-screen for STAT3 activator project | activation (% of control), % at 5.7 µM | NF-kappaB reporter activation | AID 1309, 2008 | 11% of 1,200 active | shares compounds with STAT3 act-1; in the data active means activation above about 120%;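 further: reporter induced by TNF-alpha stimulation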
STAT1 act – STAT1 reporter activators, IFN-gamma induced, counter-screen for STAT3 activator project, cell-based, NIH 3T3, luciferase luminescence. NIH 3T3 STAT1-luciferase reporter. shares compounds with STAT3 act-1. 13% of 1,200 active. AID 1318, 2008. activation (% of control), % at 5.7 µM;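 active means activation above the solvent-only control well mean plus 3 SD, set per screening run, cut at about 120% in these data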
Hits are given with their value.

`Cc1cc(NC(=O)C(C)C)n(-c2nc3ccccc3s2)n1` gave STAT3 blocker inactive, MT stabilizer inactive, STAT3 act-1 142.8, STAT1 blocker inactive, bCat nuc transl inactive, STAT3 act-2 163.1, NFkB act 2 inactive and STAT1 act inactive.
`C#CCN1C(=O)C(O)(c2c(C)[nH]c3ccccc23)c2ccccc21` (stereo unspecified) gave bCat nuc transl inactive.
Screening O=C(O)c1ccc(NCCc2ccc(Cl)cc2)c([N+](=O)[O-])c1 returned STAT3 blocker inactive, MT stabilizer inactive, STAT3 act-1 inactive and STAT1 blocker inactive.
`Clc1cccc(/C=N/Nc2nnc(Cl)c3ccccc23)c1` gave STAT3 blocker inactive, MT stabilizer inactive, STAT3 act-1 140, STAT1 blocker inactive, bCat nuc transl inactive, STAT3 act-2 inactive, NFkB act 2 inactive and STAT1 act inactive.
Screening CC1(C)CC(=O)C=C(NCc2ccc(Cl)c(Cl)c2)C1 returned STAT3 blocker inactive, MT stabilizer inactive, STAT3 act-1 inactive, STAT1 blocker inactive and bCat nuc transl inactive.
`Cc1ccc(C(=O)OCC(=O)Nc2c(Cl)cc(S(N)(=O)=O)cc2Cl)o1` gave bCat nuc transl inactive.
For Cc1cccc(C)c1NC(=O)NCc1ccco1 the results were bCat nuc transl inactive.
Screening Cc1ccc(NC(=O)Nc2ccc3c(c2)nc(C)n3C)cc1 returned STAT3 blocker inactive, MT stabilizer inactive, STAT3 act-1 inactive, STAT1 blocker inactive and bCat nuc transl inactive.
Cc1cc(Br)ccc1-n1[nH]c(C)c(C=Nc2cccc3nsnc23)c1=O was read as STAT3 blocker inactive, MT stabilizer inactive, STAT3 act-1 137.5, STAT1 blocker inactive, bCat nuc transl inactive, STAT3 act-2 133.3, NFkB act 2 inactive and STAT1 act inactive.
Screening CCCCOc1ncnc2c1[nH]c1ccc(OCC)cc12 returned STAT3 blocker inactive, MT stabilizer inactive, STAT3 act-1 inactive, STAT1 blocker inactive and bCat nuc transl inactive.
For Cc1ccc(-c2[nH]c3ccccc3c2C(C[N+](=O)[O-])c2ccco2)cc1 (stereo unspecified) the results were STAT3 blocker inactive, MT stabilizer inactive, STAT3 act-1 151.9, STAT1 blocker inactive, bCat nuc transl inactive, STAT3 act-2 134.0, NFkB act 2 inactive and STAT1 act inactive.
Screening COC(=O)c1c(NC(=O)CN2CCN(c3ccccc3OC)CC2)c2cc(C)ccc2n1C returned STAT3 blocker inactive, MT stabilizer inactive, STAT3 act-1 143, STAT1 blocker inactive, bCat nuc transl inactive, STAT3 act-2 135, NFkB act 2 inactive and STAT1 act inactive.
`COc1ccccc1C(=O)NNC(=O)c1ccc(NC(=O)C(C)C)cc1` gave STAT3 blocker inactive, MT stabilizer inactive, STAT3 act-1 148.5, STAT1 blocker inactive, bCat nuc transl inactive, STAT3 act-2 153.3, NFkB act 2 inactive and STAT1 act inactive.
`NC(=O)c1ccc(NC(=O)c2ccc(CN3CCOCC3)cc2)cc1` gave STAT3 blocker inactive, MT stabilizer inactive, STAT3 act-1 inactive and STAT1 blocker inactive.
O=C(/C(=N/N=C/c1ccc(O)c(O)c1)c1ccccc1)c1ccccc1 was read as STAT3 blocker inactive, MT stabilizer inactive, STAT3 act-1 inactive, STAT1 blocker inactive and bCat nuc transl inactive.
Screening CCOC(=O)N1CCN(C(=O)c2ccc3c(=O)n(-c4ccc(OC)cc4)c(=S)[nH]c3c2)CC1 returned STAT3 blocker inactive, MT stabilizer inactive, STAT3 act-1 inactive, STAT1 blocker inactive and bCat nuc transl inactive.
CCOC(=O)c1ccccc1Nc1cn(C(C)=O)c2ccccc12 was read as STAT3 blocker inactive, MT stabilizer inactive, STAT3 act-1 149, STAT1 blocker inactive, STAT3 act-2 156, NFkB act 2 inactive and STAT1 act inactive.
COc1ccc(NC(=O)N2CCn3c2nc2ccccc23)cc1 was read as STAT3 blocker inactive, MT stabilizer inactive, STAT3 act-1 151, STAT1 blocker inactive, bCat nuc transl inactive, STAT3 act-2 137, NFkB act 2 inactive and STAT1 act inactive.
For CCn1c(N2CCN(CC(=O)c3c[nH]c4ccccc34)CC2)nc2c1c(=O)[nH]c(=O)n2C the results were STAT3 blocker inactive, MT stabilizer inactive, STAT3 act-1 142.1, STAT1 blocker inactive, bCat nuc transl inactive, STAT3 act-2 136.8, NFkB act 2 inactive and STAT1 act inactive.
`Cc1ccc(-c2cc(=O)c3cc(F)ccc3[nH]2)cc1` gave STAT3 blocker inactive, MT stabilizer inactive, STAT3 act-1 inactive and STAT1 blocker inactive.
Screening Cc1[nH]c2ccccc2c1Cc1nnc(SCC(N)=O)o1 returned STAT3 blocker inactive, MT stabilizer inactive, STAT3 act-1 153, STAT1 blocker inactive, bCat nuc transl inactive, STAT3 act-2 inactive, NFkB act 2 inactive and STAT1 act inactive.
COc1ccccc1OCCCN1C(=O)C(=O)c2cccc(C)c21 was read as STAT3 blocker inactive, MT stabilizer inactive, STAT3 act-1 138, STAT1 blocker inactive, bCat nuc transl inactive, STAT3 act-2 inactive, NFkB act 2 inactive and STAT1 act inactive.
For CC(=O)n1cc(Nc2ccc([N+](=O)[O-])cc2)c2ccccc21 the results were STAT3 blocker inactive, MT stabilizer inactive, STAT3 act-1 141, STAT1 blocker inactive, bCat nuc transl inactive, STAT3 act-2 137, NFkB act 2 inactive and STAT1 act inactive.
C/C(=N\Nc1ccc(Cl)cc1)c1ccccn1 was read as STAT3 blocker inactive, MT stabilizer inactive, STAT3 act-1 139, STAT1 blocker inactive, bCat nuc transl inactive, STAT3 act-2 140, NFkB act 2 123 and STAT1 act 148.
`Cc1cccc(C2c3[nH]c4ccccc4c3CCN2C(=O)c2ocnc2C)n1` (stereo unspecified) gave STAT3 blocker inactive, MT stabilizer inactive, STAT3 act-1 inactive, STAT1 blocker inactive and bCat nuc transl inactive.
`COCCOC(=O)C1=C(C)NC(=O)NC1c1ccc(-c2cc(Cl)ccc2Cl)o1` (stereo unspecified) gave STAT3 blocker inactive, MT stabilizer inactive, STAT3 act-1 inactive, STAT1 blocker inactive and bCat nuc transl inactive.
Screening Cc1ccc(C23CC4CC(CC(C(=O)OCC(=O)NC5CCS(=O)(=O)C5)(C4)C2)C3)cc1 (stereo unspecified) returned STAT3 blocker inactive, MT stabilizer inactive, STAT3 act-1 inactive, STAT1 blocker inactive and bCat nuc transl inactive.
